pIC50: −log10 of the molar value.
Tests used:
[1] = (§1) Tested for cytotoxic activity against monkey kidney cells(BSC-1) cells.; type: functional, cell-based; conditions: Cercopithecidae
Outline: (§2)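 Cytotoxicity was scored visually on uninfected HFF or BSC-1 cells within the plaque-reduction plates. Drug-induced cytopathology was graded 0 to 4+ at 35- and 60-fold magnification on the day of staining for plaque enumeration.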

HFF = assay: Tested for cytotoxic activity against human foreskin fibroblasts (HFF) cells.; type: functional, cell-based; outline: as §2
[2] = Tested for cytotoxic activity against human neoplastic cell line(KB cells).; type: functional, cell-based
Outline: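 KB cells were grown in MEM with Hank salts and 5% FBS. Inhibition of radioactive precursor incorporation into DNA, RNA and protein was measured. IC50s were obtained by regression of percent inhibition against log concentration, and the three values were averaged.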

Human betaherpesvirus 5 = assay: Tested for antiviral activity against human cytomegalovirus (HCMV) by means of plaque reduction assay.; type: functional, organism-based
Outline: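 HFF monolayers (MEM(E), 10% FBS) were inoculated with about 50 PFU of a plaque-purified Towne strain HCMV isolate in 0.2 mL. Test compounds were included in the overlay medium and plaques counted. IC50 came from a linear regression of percent inhibition versus log concentration. Positive controls ran in all assays, with sets rejected if the control deviated >1.5 SD.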

Human alphaherpesvirus 1 = assay: Tested for antiviral activity against herpes simplex virus-1(HSV-1) by means of plaque reduction assay.; type: functional, organism-based
Outline: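 Monolayer BSC-1 cells (MEM with Earle's salts, 10% FBS) infected with about 100 PFU HSV-1 strain S-148 in 0.2 mL inoculum. Compounds were dissolved in the overlay medium and plaques counted. IC50 was taken from a linear regression of percent inhibition against log concentration. An acyclovir or ganciclovir positive control was run in every assay, and sets deviating >1.5 SD were rejected.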

BSC-1 = assay: as §1; type: functional, cell-based, Cercopithecidae; conditions: Chlorocebus aethiops; outline: as §2

Compound | pIC50 [1] | pIC50 (HFF) | pIC50 [2] | pIC50 (Human betaherpesvirus 5) | pIC50 (Human alphaherpesvirus 1) | pIC50 (BSC-1)
Nc1nc2c(ncn2COC(CO)CO)c(=O)[nH]1 [GANCICLOVIR] | < 4.00 | < 4.00 | 3.00 | – | – | –
CC(=O)OCCOCn1nc(C#N)c2c(N)ncnc21 | < 4.00 | < 4.00 | 4.27 | < 4.00 | < 4.00 | –
COC(=N)c1nn(COCCO)c2ncnc(N)c12 | < 4.00 | < 4.00 | – | < 4.00 | < 4.00 | –
NC(=S)c1nn(COCCO)c2ncnc(N)c12 | 4.00 | 4.26 | 4.62 | 5.60 | 5.05 | –
Nc1nc2c(ncn2COCCO)c(=O)[nH]1 [ACYCLOVIR] | < 4.00 | < 4.00 | < 4.00 | – | – | –
N#Cc1nnc2nc[nH]c(N)c1-2 | – | < 4.00 | – | 4.17 | 4.80 | < 4.00
NC(=O)c1nn(COCCO)c2ncnc(N)c12 | < 4.00 | < 4.00 | < 4.00 | < 4.00 | < 4.00 | –
N#Cc1nn(COCCO)c2ncnc(N)c12 | < 4.00 | < 4.00 | – | < 4.00 | < 4.00 | –

Reference: ChEMBL document CHEMBL1124845, “Synthesis and antiviral activity of some 7-[(2-hydroxyethoxy)methyl]pyrazolo[3,4-d]pyrimidine analogues of sangivamycin and toyocamycin” (J Med Chem, 1990)
